For orientation: MIC means the lowest concentration that inhibits growth of the organism. Lower therefore signals a more susceptible organism.

≈ marks a conversion by molar mass, not a printed value.

For one assay, the system named is Staphylococcus aureus. In words: Antibacterial activity against Staphylococcus aureus ATCC 25923 after 20 hrs by broth microdilution method. Conditions: ATCC 25923, 20 h. Type of assay: functional. A digest of the protocol: (§1)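 MIC by two-fold dilution series (1/2 to 1/1024) of a 2048 µg/mL DMSO stock in cation-adjusted Müller-Hinton broth. Inoculum from colonies of 24 h Columbia blood agar culture, adjusted to 0.5 McFarland, diluted to 1 × 10^6 CFU/mL and added 1:1 to compound broth. Incubated 37 °C, 20 h. MIC is the lowest concentration with no turbidity or growth button, read by eye. Run in duplicate.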
Background: In broth dilution the organism is exposed to a series of concentrations in liquid medium.
As for `COc1cc(Nc2nnc(-c3ccc(S(=O)(=O)c4ccc(Br)cc4)cc3)s2)cc(OC)c1OC`, the MIC amounted to 512 µg/mL (≈ 910 µM).

Regarding `O=S(=O)(c1ccccc1)c1ccc(-c2n[nH]c(=S)n2-c2ccc(OC(F)(F)F)cc2)cc1`, the MIC turned out to be 256 µg/mL (≈ 536 µM).

For the compound `O=C(NNC(=S)Nc1ccc(OC(F)(F)F)cc1)c1ccc(S(=O)(=O)c2ccc(Br)cc2)cc1`, the MIC worked out at 512 µg/mL (≈ 891 µM). This MIC lies about 2-fold higher than the previous one.

The compound `O=S(=O)(c1ccc(Br)cc1)c1ccc(-c2nnc(Nc3ccc(OC(F)(F)F)cc3)s2)cc1` gave an MIC of 512 µg/mL (≈ 920 µM).

Consider `O=C(NNC(=S)Nc1ccc(OC(F)(F)F)cc1)c1ccc(S(=O)(=O)c2ccccc2)cc1`, for which 256 µg/mL (≈ 517 µM) was the least that counted as inhibitory (MIC). This MIC lies about 2-fold lower than the previous one.

`COc1cc(-n2c(-c3ccc(S(=O)(=O)c4ccc(Br)cc4)cc3)n[nH]c2=S)cc(OC)c1OC`: the MIC turned out to be 128 µg/mL (≈ 228 µM).

In a further assay the test system is Bacillus cereus. Put plainly: Antibacterial activity against Bacillus cereus ATCC 13061 after 20 hrs by broth microdilution method. Type of assay: functional. Conditions: ATCC 13061, 20 h. A digest of the protocol:
as §1
For `COc1cc(Nc2nnc(-c3ccc(S(=O)(=O)c4ccc(Br)cc4)cc3)s2)cc(OC)c1OC`, 16 µg/mL (≈ 28.4 µM) was the least that counted as inhibitory (MIC).

In the case of `O=S(=O)(c1ccccc1)c1ccc(-c2n[nH]c(=S)n2-c2ccc(OC(F)(F)F)cc2)cc1`, the MIC came to 32 µg/mL (≈ 67 µM).

With `O=C(NNC(=S)Nc1ccc(OC(F)(F)F)cc1)c1ccc(S(=O)(=O)c2ccc(Br)cc2)cc1`, the MIC stood at 32 µg/mL (≈ 55.7 µM).

In turn, `O=S(=O)(c1ccc(Br)cc1)c1ccc(-c2nnc(Nc3ccc(OC(F)(F)F)cc3)s2)cc1` returned an MIC of 32 µg/mL (≈ 57.5 µM).

In turn, `O=C(NNC(=S)Nc1ccc(OC(F)(F)F)cc1)c1ccc(S(=O)(=O)c2ccccc2)cc1` displayed an MIC of 32 µg/mL (≈ 64.6 µM).

The compound `COc1cc(-n2c(-c3ccc(S(=O)(=O)c4ccc(Br)cc4)cc3)n[nH]c2=S)cc(OC)c1OC` registered a minimum inhibitory concentration (MIC) of 8 µg/mL (≈ 14.2 µM).

The subject of a further assay is Escherichia coli. Put plainly: Antibacterial activity against Escherichia coli ATCC 25922 after 20 hrs by broth microdilution method. Type of assay: functional. The settings on record: ATCC 25922, 20 h. The essentials:
as §1
`COc1cc(Nc2nnc(-c3ccc(S(=O)(=O)c4ccc(Br)cc4)cc3)s2)cc(OC)c1OC`: the MIC was found to be 64 µg/mL (≈ 114 µM).

`O=S(=O)(c1ccccc1)c1ccc(-c2n[nH]c(=S)n2-c2ccc(OC(F)(F)F)cc2)cc1`: the MIC was 128 µg/mL (≈ 268 µM).

Turning to `O=C(NNC(=S)Nc1ccc(OC(F)(F)F)cc1)c1ccc(S(=O)(=O)c2ccc(Br)cc2)cc1`, the MIC was determined as 128 µg/mL (≈ 223 µM).

The compound `O=S(=O)(c1ccc(Br)cc1)c1ccc(-c2nnc(Nc3ccc(OC(F)(F)F)cc3)s2)cc1` came in with an MIC of 128 µg/mL (≈ 230 µM).

`O=C(NNC(=S)Nc1ccc(OC(F)(F)F)cc1)c1ccc(S(=O)(=O)c2ccccc2)cc1` gave an MIC of 128 µg/mL (≈ 258 µM).

As for `COc1cc(-n2c(-c3ccc(S(=O)(=O)c4ccc(Br)cc4)cc3)n[nH]c2=S)cc(OC)c1OC`, the MIC was 128 µg/mL (≈ 228 µM).

The subject of the next assay is Enterobacter cloacae. Put plainly: Antibacterial activity against Enterobacter cloacae ATCC 49141 after 20 hrs by broth microdilution method. Type of assay: functional. Conditions: ATCC 49141, 20 h. A digest of the protocol:
as §1
For the compound `COc1cc(Nc2nnc(-c3ccc(S(=O)(=O)c4ccc(Br)cc4)cc3)s2)cc(OC)c1OC`, it took 128 µg/mL (≈ 228 µM) to inhibit growth (MIC).

In turn, `O=S(=O)(c1ccccc1)c1ccc(-c2n[nH]c(=S)n2-c2ccc(OC(F)(F)F)cc2)cc1` returned a minimum inhibitory concentration (MIC) of 128 µg/mL (≈ 268 µM).

`O=C(NNC(=S)Nc1ccc(OC(F)(F)F)cc1)c1ccc(S(=O)(=O)c2ccc(Br)cc2)cc1` came in with an MIC of 128 µg/mL (≈ 223 µM).

In the case of `O=S(=O)(c1ccc(Br)cc1)c1ccc(-c2nnc(Nc3ccc(OC(F)(F)F)cc3)s2)cc1`, inhibition of growth (MIC) required 128 µg/mL (≈ 230 µM).

In turn, `O=C(NNC(=S)Nc1ccc(OC(F)(F)F)cc1)c1ccc(S(=O)(=O)c2ccccc2)cc1` yielded an MIC of 128 µg/mL (≈ 258 µM).

The compound `COc1cc(-n2c(-c3ccc(S(=O)(=O)c4ccc(Br)cc4)cc3)n[nH]c2=S)cc(OC)c1OC` registered an MIC of 128 µg/mL (≈ 228 µM).

In another assay the test system is Acinetobacter baumannii. In words: Antibacterial activity against Acinetobacter baumannii ATCC 19606 after 20 hrs by broth microdilution method. Type of assay: functional. Conditions: ATCC 19606 = CIP 70.34 = JCM 6841, 20 h. The essentials:
as §1
In turn, `COc1cc(Nc2nnc(-c3ccc(S(=O)(=O)c4ccc(Br)cc4)cc3)s2)cc(OC)c1OC` came in with a minimum inhibitory concentration (MIC) of 32 µg/mL (≈ 56.9 µM).

The compound `O=S(=O)(c1ccccc1)c1ccc(-c2n[nH]c(=S)n2-c2ccc(OC(F)(F)F)cc2)cc1` returned an MIC of 32 µg/mL (≈ 67 µM).

The compound `O=C(NNC(=S)Nc1ccc(OC(F)(F)F)cc1)c1ccc(S(=O)(=O)c2ccc(Br)cc2)cc1` returned a minimal inhibitory concentration (MIC) of 64 µg/mL (≈ 111 µM). Against the preceding compound, the MIC is about 2-fold higher.

The compound `O=S(=O)(c1ccc(Br)cc1)c1ccc(-c2nnc(Nc3ccc(OC(F)(F)F)cc3)s2)cc1` showed an MIC of 32 µg/mL (≈ 57.5 µM).

Regarding `O=C(NNC(=S)Nc1ccc(OC(F)(F)F)cc1)c1ccc(S(=O)(=O)c2ccccc2)cc1`, the MIC is 64 µg/mL (≈ 129 µM).

Take `COc1cc(-n2c(-c3ccc(S(=O)(=O)c4ccc(Br)cc4)cc3)n[nH]c2=S)cc(OC)c1OC`: it took 32 µg/mL (≈ 56.9 µM) to inhibit growth (MIC).

The subject of the next assay is Pseudomonas aeruginosa. In words: Antibacterial activity against Pseudomonas aeruginosa ATCC 27853 after 20 hrs by broth microdilution method. The settings on record: ATCC 27853, 20 h. Type of assay: functional. The essentials: as §1
Compound `COc1cc(Nc2nnc(-c3ccc(S(=O)(=O)c4ccc(Br)cc4)cc3)s2)cc(OC)c1OC` registered an MIC of 64 µg/mL (≈ 114 µM).

In the case of `O=S(=O)(c1ccccc1)c1ccc(-c2n[nH]c(=S)n2-c2ccc(OC(F)(F)F)cc2)cc1`, inhibition of growth (MIC) required 64 µg/mL (≈ 134 µM).

Turning to `O=C(NNC(=S)Nc1ccc(OC(F)(F)F)cc1)c1ccc(S(=O)(=O)c2ccc(Br)cc2)cc1`, the MIC came to 64 µg/mL (≈ 111 µM).

On to `O=S(=O)(c1ccc(Br)cc1)c1ccc(-c2nnc(Nc3ccc(OC(F)(F)F)cc3)s2)cc1`, for which the MIC was determined as 64 µg/mL (≈ 115 µM).

Consider `O=C(NNC(=S)Nc1ccc(OC(F)(F)F)cc1)c1ccc(S(=O)(=O)c2ccccc2)cc1`, for which the MIC was 64 µg/mL (≈ 129 µM).

In turn, `COc1cc(-n2c(-c3ccc(S(=O)(=O)c4ccc(Br)cc4)cc3)n[nH]c2=S)cc(OC)c1OC` showed an MIC of 64 µg/mL (≈ 114 µM).

The next assay relates to Candida albicans. In words: Antifungal activity against Candida albicans ATCC 90028 after 24 hrs by broth microdilution method. The settings on record: ATCC 90028, 24 h. Type of assay: functional. A digest of the protocol: (§2)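 Two-fold dilutions (1/2 to 1/1024) of a 2048 µg/mL DMSO stock made in Sabouraud broth. Yeast inoculum from colonies of 24 h Sabouraud dextrose agar culture, 0.5 McFarland, diluted in sterile water to 10^5 CFU/mL and added in equal volume to broth. Incubated 37 °C, 24 h (C. albicans) or 48 h (C. parapsilosis). MIC read by eye as lowest concentration without turbidity or growth button. Run in duplicate.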
`COc1cc(Nc2nnc(-c3ccc(S(=O)(=O)c4ccc(Br)cc4)cc3)s2)cc(OC)c1OC` returned an MIC of 64 µg/mL (≈ 114 µM).

As to `O=S(=O)(c1ccccc1)c1ccc(-c2n[nH]c(=S)n2-c2ccc(OC(F)(F)F)cc2)cc1`, the minimum inhibitory concentration (MIC) came out at 128 µg/mL (≈ 268 µM).

`O=C(NNC(=S)Nc1ccc(OC(F)(F)F)cc1)c1ccc(S(=O)(=O)c2ccc(Br)cc2)cc1`: inhibition of growth (MIC) required 64 µg/mL (≈ 111 µM).

Compound `O=S(=O)(c1ccc(Br)cc1)c1ccc(-c2nnc(Nc3ccc(OC(F)(F)F)cc3)s2)cc1` yielded an MIC of 128 µg/mL (≈ 230 µM).

The compound `O=C(NNC(=S)Nc1ccc(OC(F)(F)F)cc1)c1ccc(S(=O)(=O)c2ccccc2)cc1` came in with an MIC of 64 µg/mL (≈ 129 µM).

The compound `COc1cc(-n2c(-c3ccc(S(=O)(=O)c4ccc(Br)cc4)cc3)n[nH]c2=S)cc(OC)c1OC` showed an MIC of 64 µg/mL (≈ 114 µM).

The subject of another assay is Candida parapsilosis. In words: Antifungal activity against Candida parapsilosis ATCC 22019 after 48 hrs by broth microdilution method. Type of assay: functional. The settings on record: Lodderomyces parapsilosis, ATCC 22019, 48 h. The essentials:
as §2
As to `COc1cc(Nc2nnc(-c3ccc(S(=O)(=O)c4ccc(Br)cc4)cc3)s2)cc(OC)c1OC`, the MIC turned out to be 64 µg/mL (≈ 114 µM).

`OC(Cn1cncn1)(Cn1cncn1)c1ccc(F)cc1F` [FLUCONAZOLE] displayed an MIC of 2 µg/mL (≈ 6.53 µM). This MIC lies about 32-fold lower than the previous one.

`O=S(=O)(c1ccccc1)c1ccc(-c2n[nH]c(=S)n2-c2ccc(OC(F)(F)F)cc2)cc1` came in with an MIC of 64 µg/mL (≈ 134 µM).

On to `O=C(NNC(=S)Nc1ccc(OC(F)(F)F)cc1)c1ccc(S(=O)(=O)c2ccc(Br)cc2)cc1`, for which the MIC is 64 µg/mL (≈ 111 µM).

Take `O=S(=O)(c1ccc(Br)cc1)c1ccc(-c2nnc(Nc3ccc(OC(F)(F)F)cc3)s2)cc1`: it took 64 µg/mL (≈ 115 µM) to inhibit growth (MIC).

In turn, `O=C(NNC(=S)Nc1ccc(OC(F)(F)F)cc1)c1ccc(S(=O)(=O)c2ccccc2)cc1` came in with an MIC of 64 µg/mL (≈ 129 µM).

`COc1cc(-n2c(-c3ccc(S(=O)(=O)c4ccc(Br)cc4)cc3)n[nH]c2=S)cc(OC)c1OC` yielded an MIC of 16 µg/mL (≈ 28.4 µM).

Values taken from ChEMBL document CHEMBL1944534, “New heterocyclic compounds from 1,2,4-triazole and 1,3,4-thiadiazole class bearing diphenylsulfone moieties. Synthesis, characterization and antimicrobial activity evaluation” (2012).
